Results on 2 molecules are retold here after ChEMBL document CHEMBL4007449, “Novel multi-substituted benzyl acridone derivatives as survivin inhibitors for hepatocellular carcinoma treatment” (Eur J Med Chem, 2017).

One data set deals with MCF7. The data set is described as follows: Antiproliferative activity against human MCF7 cells after 48 hrs by MTT assay. The data set is classed as functional, cell-based. The note with it: MCF7, 48 h. A digest of the protocol:
(§1)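 Cells grown in DMEM with 10% FBS at 37 °C, 5% CO2; seeded at 6 × 10^3 cells/well, allowed to attach 12 h, then exposed to compound at final 50, 25, 10, 1 and 0.1 µM for 48 h. MTT (5 mg/mL) added for 4 h, formazan dissolved in DMSO, absorbance read at 490 nm; IC50 taken from the resulting curve.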
A general note: Formazan colour is commonly taken as a measure of viable cells.

Data set [1] can be described thus: Selectivity index, ratio of IC50 for human QGY7701 cells to IC50 for human HepG2 cells. The data set is classed as functional. Summed up: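 Ratio built from MTT IC50 values: QGY-7701 and HepG2 cells in DMEM/10% FBS, seeded at 6 × 10^3 cells/well, attached 12 h, treated 48 h at final 0.1–50 µM, MTT 4 h, DMSO solubilisation, absorbance at 490 nm.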
A short description of data set [2]: Antiproliferative activity against human QGY7701 cells after 48 hrs by MTT assay. As to conditions: QGY7701, 48 h. The data set is classed as cell-based. Summed up: as §1
The test system of data set [3] is HepG2. Nature of the data set: Antiproliferative activity against human HepG2 cells after 48 hrs by MTT assay. The format is functional, cell-based. The note with it: HepG2, 48 h. Summed up: as §1
The subject of data set [4] is Mus musculus. The data set is described as follows: Toxicity in ip dosed nude mouse ectopically xenografted with human HepG2 cells assessed as increase in spleen weight administered once in 2 days measured after 30 days. The data set is classed as organism-based. As to conditions: in vivo, 720 h. A digest of the protocol: (§2)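 HepG2 cells implanted subcutaneously in the flanks of nude mice, randomised into groups of 5: blank, 5-FU (25 mg/kg) and test compound hydrochloride at 0.33 or 3 mg/kg, given i.p. once every 2 days. Tumour volume and body weight recorded every 2 days. Mice euthanised on day 30; tumours, liver and spleen weighed and organ indices calculated; tumour growth inhibition derived.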
(A xenograft is tissue or cells of one species grown in another, often human tumour cells in immunodeficient mice.)

The subject of data set [5] is Mus musculus. Nature of the data set: Toxicity in nude mouse ectopically xenografted with human HepG2 cells assessed as body weight loss at 0.33 to 3 mg/kg, ip administered once in 2 days measured up to 30 days post dose. The note with it: in vivo. The data set is classed as organism-based. Summed up:
as §2

In data set [6] the test system is Mus musculus. Nature of the data set: Toxicity in nude mouse ectopically xenografted with human HepG2 cells assessed as effect on normal growth at 0.33 to 3 mg/kg, ip administered once in 2 days measured up to 30 days post dose. The note with it: in vivo. The format is organism-based. Summed up:
as §2

In data set [7] the test system is HepG2. The data set is described as follows: Antitumor activity against human HepG2 cells ectopically xenografted in nude mouse assessed as tumor growth inhibition at 3 mg/kg, ip administered once in 2 days measured after 30 days relative to control. The data set is classed as functional. The note with it: read-out: TGI. Summed up:
as §2

Data set [8] concerns Mus musculus. The data set is described as follows: Toxicity in nude mouse ectopically xenografted with human HepG2 cells assessed as effect on normal behavior at 0.33 to 3 mg/kg, ip administered once in 2 days measured up to 30 days post dose. The note with it: in vivo. The format is organism-based. Summed up:
as §2

Data set [9] relates to Mus musculus. Nature of the data set: Toxicity in nude mouse ectopically xenografted with human HepG2 cells assessed as spleen weight at 0.33 mg/kg, ip administered once in 2 days measured after 30 days (reference value: 0.071 to 0.248 g). As to conditions: in vivo, 720 h. The format is organism-based. Summed up:
as §2

In data set [10] the test system is Mus musculus. Nature of the data set: Toxicity in nude mouse ectopically xenografted with human HepG2 cells assessed as liver weight index at 3 mg/kg, ip administered once in 2 days measured after 30 days (reference value: 0.0009 to 0.0187). The data set is classed as organism-based. The note with it: in vivo, 720 h. Summed up:
as §2

Data set [11] relates to Mus musculus. Nature of the data set: Toxicity in nude mouse ectopically xenografted with human HepG2 cells assessed as spleen weight at 3 mg/kg, ip administered once in 2 days measured after 30 days (reference value: 0.071 to 0.248 g). As to conditions: in vivo, 720 h. The data set is classed as organism-based. A digest of the protocol: as §2
The test system of data set [12] is Mus musculus. The data set is described as follows: Toxicity in nude mouse ectopically xenografted with human HepG2 cells assessed as spleen weight index at 0.33 mg/kg, ip administered once in 2 days measured after 30 days (reference value: 0.002 to 0.0106). The note with it: in vivo, 720 h. The data set is classed as organism-based. Summed up: as §2
The test system of data set [13] is Mus musculus. Nature of the data set: Toxicity in nude mouse ectopically xenografted with human HepG2 cells assessed as spleen weight index at 3 mg/kg, ip administered once in 2 days measured after 30 days (reference value: 0.002 to 0.0106). The note with it: in vivo, 720 h. The data set is classed as organism-based. A digest of the protocol:
as §2

Data set [14] concerns Mus musculus. Nature of the data set: Toxicity in nude mouse ectopically xenografted with human HepG2 cells assessed as liver weight at 3 mg/kg, ip administered once in 2 days measured after 30 days (reference value: 0.069 to 0.434 g). The format is organism-based. As to conditions: in vivo, 720 h. A digest of the protocol:
as §2

Data set [15] relates to Mus musculus. The data set is described as follows: Toxicity in nude mouse ectopically xenografted with human HepG2 cells assessed as liver weight index at 0.33 mg/kg, ip administered once in 2 days measured after 30 days (reference value: 0.0009 to 0.0187). As to conditions: in vivo, 720 h. The data set is classed as organism-based. Summed up:
as §2

Data set [16] concerns Mus musculus. Nature of the data set: Toxicity in nude mouse ectopically xenografted with human HepG2 cells assessed as liver weight at 0.33 mg/kg, ip administered once in 2 days measured after 30 days (reference value: 0.069 to 0.434 g). The data set is classed as organism-based. As to conditions: in vivo, 720 h. A digest of the protocol:
as §2

For orientation: IC50 means the concentration at which inhibition is half-maximal. Read a low IC50 as inhibition by little substance. As for `COc1ccc(CNc2ccc(C(=O)NCCCN(C)C)c3[nH]c4c([N+](=O)[O-])cccc4c(=O)c23)cc1`, the IC50 in the data set on MCF7 was 4.4 µM; in data set [2], 40.7 µM; with HepG2 [3] it was 3.56 µM. In addition, the “Ratio IC50” value in [1] is 11.
Take `COc1ccc(CNc2ccc(C(=O)NCCCN(C)C)c3[nH]c4c([N+](=O)[O-])cccc4c(=O)c23)cc1.Cl`: the Activity entry in the data set on Mus musculus [4] was “Dose-dependent effect”; in the data set with Mus musculus [5] it was “Non-Toxic”; in the data set on Mus musculus [6] it was “Non-Toxic”; with Mus musculus [8], “Non-Toxic”; in the data set on Mus musculus [9], 0.044 to 0.231 g; in the data set with Mus musculus [11], 0.084 to 0.344 g. Moreover, the figures for the Activity with Mus musculus [14] and with Mus musculus [16] were 0.032 to 0.421 g and 0.04 to 0.441 g, respectively. Moreover, the inhibition in vivo at 3 mg/kg in the data set with HepG2 [7] amounted to 54%. Besides, the Activity index in the data set with Mus musculus [10] lay within 0.0025 to 0.0198; in the data set on Mus musculus [12] it was 0.0016 to 0.0113; with Mus musculus [13], 0.0042 to 0.0162; in the data set on Mus musculus [15], 0.0016 to 0.0217.
